{"source": "paper PMC5164959", "about": "(Biochemical pharmacology, 2016)", "key": {"[1]": {"tested_on": "DGKθ", "conditions": "cited from earlier work"}, "[2]": {"tested_on": "PKC", "experiment": "PKC activation: phosphorylation of PKC substrates by western blot in U87 cells", "format": "cell-based, human", "conditions": "treatment for 30 min", "summary_of_the_method": "(§1)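 Glioblastoma cells were treated 30 min with 4 or 40 μM test compound or 100 nM PMA, with or without 1 h pretreatment with 500 nM bisindolylmaleimide II. Cleared Triton lysates (50 μg) were run on 8.75% SDS-PAGE and probed with phospho-(Ser) PKC substrate antibody, detected by alkaline phosphatase chemiluminescence. Three independent experiments were quantified.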"}, "[3]": {"tested_on": "PKC", "experiment": "PKC activation: phosphorylation of PKC substrates by western blot in HeLa cells", "format": "cell-based, human", "conditions": "40 μM, 30 min", "summary_of_the_method": "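HeLa cells were grown in DMEM with 5% FBS and treated 30 min with 4 or 40 μM test compound or 100 nM PMA, with or without 1 h pretreatment with 500 nM bisindolylmaleimide II. In separate runs, a 5-HT2AR agonist (10 μM, 6 h) was given with or without 40 μM antagonist. Lysates (50 μg) were immunoblotted for phospho-(Ser) PKC substrates; four independent experiments were quantified.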"}, "[4]": {"target": "5-HT2B (Homo sapiens, UniProt P41595)", "sequence (P41595 whole entry, species assumed)": "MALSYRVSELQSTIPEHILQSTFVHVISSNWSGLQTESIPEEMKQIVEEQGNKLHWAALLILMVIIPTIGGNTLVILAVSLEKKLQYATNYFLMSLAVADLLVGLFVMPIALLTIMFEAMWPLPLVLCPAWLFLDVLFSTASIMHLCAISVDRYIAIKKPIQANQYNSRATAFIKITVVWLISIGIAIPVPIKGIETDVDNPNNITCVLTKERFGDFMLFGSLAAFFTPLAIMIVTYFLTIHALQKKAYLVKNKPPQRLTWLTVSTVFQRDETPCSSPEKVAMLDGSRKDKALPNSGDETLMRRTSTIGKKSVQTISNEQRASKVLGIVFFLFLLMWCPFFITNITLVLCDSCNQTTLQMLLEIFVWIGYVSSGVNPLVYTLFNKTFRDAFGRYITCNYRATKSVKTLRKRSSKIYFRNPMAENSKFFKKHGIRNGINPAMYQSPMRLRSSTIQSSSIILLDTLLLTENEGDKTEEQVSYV", "experiment": "Radioligand competition binding assay"}, "[5]": {"target": "T1, 5-HT2C (Homo sapiens, UniProt P28335)", "T1 sequence (P28335 33-458)": "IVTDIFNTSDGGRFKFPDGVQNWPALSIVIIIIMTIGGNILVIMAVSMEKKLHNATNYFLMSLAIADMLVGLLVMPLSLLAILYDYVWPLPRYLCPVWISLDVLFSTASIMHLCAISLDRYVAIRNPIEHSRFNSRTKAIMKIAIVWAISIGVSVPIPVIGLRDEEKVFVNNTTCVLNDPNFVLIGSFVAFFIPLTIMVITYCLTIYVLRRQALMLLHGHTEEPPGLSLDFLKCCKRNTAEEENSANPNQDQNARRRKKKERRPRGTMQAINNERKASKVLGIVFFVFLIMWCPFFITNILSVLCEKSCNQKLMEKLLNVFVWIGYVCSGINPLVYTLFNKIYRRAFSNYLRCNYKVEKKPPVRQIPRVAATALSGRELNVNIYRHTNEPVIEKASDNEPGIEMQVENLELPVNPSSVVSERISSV", "experiment": "Radioligand competition binding assay", "conditions": "read-out: Ki 5-HT2C; Cheng-Prusoff from best-fit IC50"}, "[6]": {"target": "DGKθ (Homo sapiens, UniProt P52824)", "sequence (P52824 whole entry)": "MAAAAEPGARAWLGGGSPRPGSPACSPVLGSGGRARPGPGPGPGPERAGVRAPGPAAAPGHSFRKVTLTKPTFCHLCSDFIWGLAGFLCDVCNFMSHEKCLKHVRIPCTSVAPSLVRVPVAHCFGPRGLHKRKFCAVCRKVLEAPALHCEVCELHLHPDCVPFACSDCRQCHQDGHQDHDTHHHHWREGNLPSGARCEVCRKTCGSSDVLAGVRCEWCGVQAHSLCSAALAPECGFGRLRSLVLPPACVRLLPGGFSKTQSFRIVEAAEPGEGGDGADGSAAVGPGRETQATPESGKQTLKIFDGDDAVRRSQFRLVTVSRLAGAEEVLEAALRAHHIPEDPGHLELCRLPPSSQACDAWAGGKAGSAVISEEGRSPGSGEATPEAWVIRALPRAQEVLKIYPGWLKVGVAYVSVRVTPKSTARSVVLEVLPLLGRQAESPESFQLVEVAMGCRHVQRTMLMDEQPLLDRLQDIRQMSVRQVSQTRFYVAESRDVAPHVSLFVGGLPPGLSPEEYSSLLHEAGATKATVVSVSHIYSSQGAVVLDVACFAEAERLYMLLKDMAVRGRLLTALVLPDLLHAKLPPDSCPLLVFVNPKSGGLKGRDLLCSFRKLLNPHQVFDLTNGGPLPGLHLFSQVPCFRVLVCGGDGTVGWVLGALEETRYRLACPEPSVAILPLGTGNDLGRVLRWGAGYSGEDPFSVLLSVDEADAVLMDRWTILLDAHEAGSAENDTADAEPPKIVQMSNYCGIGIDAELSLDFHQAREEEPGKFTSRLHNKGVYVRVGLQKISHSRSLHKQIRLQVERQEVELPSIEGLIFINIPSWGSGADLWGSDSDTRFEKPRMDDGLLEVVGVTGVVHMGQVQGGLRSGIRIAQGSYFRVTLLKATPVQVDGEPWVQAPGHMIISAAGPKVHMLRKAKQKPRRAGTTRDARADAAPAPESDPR", "experiment": "Kinase assay with HEK 293T cell homogenate over-expressing DGKθ", "format": "biochemical", "conditions": "20 μM inhibitor, dioleoyl DAG liposomes", "summary_of_the_method": "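Reactions without CaCl2 contained 5 μg homogenate, 2 mM liposomes (10 mol% dioleoyl DAG, 40 mol% PS, 50 mol% PC), buffer B, 1 mM DTT and [γ32P]-ATP, 20 min at 30°C. Test compound was added from DMSO. Extracted 32P-lipid was counted, GFP-lysate normalized, and expressed as percent of DMSO control.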"}, "[7]": {"target": "5-HT3 (Homo sapiens, UniProt P46098)", "sequence (P46098 24-478, species assumed)": "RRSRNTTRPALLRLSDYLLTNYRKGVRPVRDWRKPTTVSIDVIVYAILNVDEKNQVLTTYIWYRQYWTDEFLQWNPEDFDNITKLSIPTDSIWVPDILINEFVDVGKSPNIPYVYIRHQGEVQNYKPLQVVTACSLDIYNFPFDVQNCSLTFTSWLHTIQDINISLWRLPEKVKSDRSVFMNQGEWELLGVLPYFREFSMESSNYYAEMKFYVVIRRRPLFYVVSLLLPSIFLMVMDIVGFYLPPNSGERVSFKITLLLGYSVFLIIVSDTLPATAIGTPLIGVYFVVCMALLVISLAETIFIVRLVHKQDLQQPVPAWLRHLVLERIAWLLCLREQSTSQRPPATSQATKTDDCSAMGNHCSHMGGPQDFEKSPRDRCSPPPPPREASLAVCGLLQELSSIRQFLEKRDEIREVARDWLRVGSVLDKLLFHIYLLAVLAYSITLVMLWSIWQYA", "experiment": "Radioligand competition binding assay", "conditions": "10 μM test compound, n=4", "summary_of_the_method": "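Run by the NIMH PDSP as a radioligand competition binding primary screen. Test compounds were applied at 10 μM, and the read-out was mean percent inhibition of radioligand binding (n=4).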"}, "[8]": {"target": "5-HT1B (Homo sapiens, UniProt P28222)", "sequence (P28222 whole entry, species assumed)": "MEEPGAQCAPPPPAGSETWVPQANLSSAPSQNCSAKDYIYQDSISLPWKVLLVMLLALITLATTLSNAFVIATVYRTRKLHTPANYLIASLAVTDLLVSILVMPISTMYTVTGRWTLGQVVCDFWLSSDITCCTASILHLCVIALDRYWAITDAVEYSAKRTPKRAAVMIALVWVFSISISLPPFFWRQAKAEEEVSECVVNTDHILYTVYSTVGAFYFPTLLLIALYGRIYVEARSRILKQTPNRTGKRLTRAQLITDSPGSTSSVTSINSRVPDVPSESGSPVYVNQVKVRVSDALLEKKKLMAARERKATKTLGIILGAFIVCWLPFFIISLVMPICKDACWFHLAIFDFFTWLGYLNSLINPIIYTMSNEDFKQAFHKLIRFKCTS", "experiment": "Radioligand competition binding assay", "summary_of_the_method": "(§2)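 Run by the NIMH PDSP as radioligand competition binding assays. The primary screen used 10 μM test compound and reported mean percent inhibition of radioligand binding (n=4); above 50% counted as significant. At those receptors, IC50 values came from non-linear regression of competition binding isotherms and were converted to Ki with the Cheng-Prusoff equation.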"}, "[9]": {"tested_on": "DGKβ", "conditions": "30 μM R59022; cited from earlier work"}, "[10]": {"target": "DGKι (Homo sapiens, UniProt O75912)", "sequence (O75912 1-1065 isoform O75912-1)": "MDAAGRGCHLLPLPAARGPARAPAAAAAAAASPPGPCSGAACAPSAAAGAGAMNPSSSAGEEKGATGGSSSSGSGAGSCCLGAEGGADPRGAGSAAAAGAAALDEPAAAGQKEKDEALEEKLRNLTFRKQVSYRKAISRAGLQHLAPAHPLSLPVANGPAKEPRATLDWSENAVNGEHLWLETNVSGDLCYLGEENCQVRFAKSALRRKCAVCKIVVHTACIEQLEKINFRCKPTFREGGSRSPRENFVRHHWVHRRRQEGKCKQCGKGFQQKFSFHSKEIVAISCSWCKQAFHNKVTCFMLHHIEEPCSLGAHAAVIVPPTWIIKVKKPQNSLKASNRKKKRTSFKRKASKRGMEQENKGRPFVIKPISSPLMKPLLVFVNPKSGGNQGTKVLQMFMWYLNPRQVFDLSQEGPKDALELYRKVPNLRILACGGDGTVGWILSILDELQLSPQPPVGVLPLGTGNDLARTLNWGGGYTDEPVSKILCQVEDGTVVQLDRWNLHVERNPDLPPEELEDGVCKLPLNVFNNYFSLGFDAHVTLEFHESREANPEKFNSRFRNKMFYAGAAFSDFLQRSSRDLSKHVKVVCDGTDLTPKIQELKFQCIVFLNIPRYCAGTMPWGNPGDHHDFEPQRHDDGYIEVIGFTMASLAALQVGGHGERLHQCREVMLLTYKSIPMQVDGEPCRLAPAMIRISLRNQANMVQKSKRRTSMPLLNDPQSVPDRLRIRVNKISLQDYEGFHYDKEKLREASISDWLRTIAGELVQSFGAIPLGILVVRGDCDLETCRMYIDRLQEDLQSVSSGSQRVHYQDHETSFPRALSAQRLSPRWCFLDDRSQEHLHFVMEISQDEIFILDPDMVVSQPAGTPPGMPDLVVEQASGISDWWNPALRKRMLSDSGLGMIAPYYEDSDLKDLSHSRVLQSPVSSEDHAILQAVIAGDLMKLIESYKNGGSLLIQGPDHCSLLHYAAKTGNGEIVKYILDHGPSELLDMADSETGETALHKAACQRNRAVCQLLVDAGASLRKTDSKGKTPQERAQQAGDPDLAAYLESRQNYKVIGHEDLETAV", "experiment": "Kinase assay with HEK 293T cell homogenate over-expressing DGKι", "format": "biochemical"}, "[11]": {"target": "5-HT1D (Homo sapiens, UniProt P28221)", "sequence (P28221 whole entry, species assumed)": "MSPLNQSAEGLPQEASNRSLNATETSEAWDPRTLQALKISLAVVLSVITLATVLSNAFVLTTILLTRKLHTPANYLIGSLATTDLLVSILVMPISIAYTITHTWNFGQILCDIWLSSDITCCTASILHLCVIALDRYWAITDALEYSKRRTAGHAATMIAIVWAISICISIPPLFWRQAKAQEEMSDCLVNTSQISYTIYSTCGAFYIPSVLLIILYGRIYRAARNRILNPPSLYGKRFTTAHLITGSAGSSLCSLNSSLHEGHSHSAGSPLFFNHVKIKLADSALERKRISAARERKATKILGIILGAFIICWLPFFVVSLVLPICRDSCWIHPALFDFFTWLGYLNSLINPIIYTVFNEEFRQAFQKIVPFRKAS", "experiment": "Radioligand competition binding assay", "summary_of_the_method": "as §2"}, "[12]": {"target": "DGKα (Rattus norvegicus, UniProt P51556)", "sequence (P51556 whole entry)": "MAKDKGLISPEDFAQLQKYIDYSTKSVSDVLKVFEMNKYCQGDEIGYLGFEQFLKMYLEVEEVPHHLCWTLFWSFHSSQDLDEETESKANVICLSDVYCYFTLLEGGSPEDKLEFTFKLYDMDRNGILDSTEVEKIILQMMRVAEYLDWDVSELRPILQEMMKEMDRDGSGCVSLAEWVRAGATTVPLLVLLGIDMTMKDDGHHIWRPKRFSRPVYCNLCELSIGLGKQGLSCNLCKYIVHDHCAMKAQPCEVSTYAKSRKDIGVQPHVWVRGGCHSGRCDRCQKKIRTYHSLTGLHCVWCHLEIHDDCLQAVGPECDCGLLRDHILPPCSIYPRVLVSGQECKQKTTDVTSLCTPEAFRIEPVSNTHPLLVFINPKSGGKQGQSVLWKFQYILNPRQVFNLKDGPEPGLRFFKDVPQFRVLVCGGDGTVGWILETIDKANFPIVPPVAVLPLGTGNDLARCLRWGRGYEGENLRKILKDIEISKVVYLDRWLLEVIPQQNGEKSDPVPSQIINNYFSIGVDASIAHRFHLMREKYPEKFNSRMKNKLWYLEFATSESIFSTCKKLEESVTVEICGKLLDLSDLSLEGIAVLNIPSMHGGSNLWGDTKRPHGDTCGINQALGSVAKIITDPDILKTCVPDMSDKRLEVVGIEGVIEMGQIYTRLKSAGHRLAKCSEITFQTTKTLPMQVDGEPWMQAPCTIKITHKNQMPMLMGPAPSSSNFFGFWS", "experiment": "Kinase assay with HEK 293T cell homogenate over-expressing DGKα", "format": "biochemical", "summary_of_the_method": "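Each reaction held 5 μg homogenate protein, 2 mM extruded PC:PS:DAG liposomes (10 mol% dioleoyl, dioctanoyl or stearoyl-arachidonoyl DAG), buffer B, 1 mM DTT, 1 mM CaCl2 and 1 mM [γ32P]-ATP, run 20 min at 30°C. Test compounds came from DMSO stocks. 32P-PA was counted, normalized to GFP lysate and to DMSO control; IC50 from log[inhibitor] versus normalized response.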"}, "[13]": {"tested_on": "5-HTRs", "experiment": "Agonist functional assays at 5 serotonin receptors", "format": "cell-based", "conditions": "5 receptors where low Ki values were observed; data not shown"}, "[14]": {"target": "T2, 5-HT1A (Homo sapiens, UniProt P08908)", "T2 sequence (P08908 1-422)": "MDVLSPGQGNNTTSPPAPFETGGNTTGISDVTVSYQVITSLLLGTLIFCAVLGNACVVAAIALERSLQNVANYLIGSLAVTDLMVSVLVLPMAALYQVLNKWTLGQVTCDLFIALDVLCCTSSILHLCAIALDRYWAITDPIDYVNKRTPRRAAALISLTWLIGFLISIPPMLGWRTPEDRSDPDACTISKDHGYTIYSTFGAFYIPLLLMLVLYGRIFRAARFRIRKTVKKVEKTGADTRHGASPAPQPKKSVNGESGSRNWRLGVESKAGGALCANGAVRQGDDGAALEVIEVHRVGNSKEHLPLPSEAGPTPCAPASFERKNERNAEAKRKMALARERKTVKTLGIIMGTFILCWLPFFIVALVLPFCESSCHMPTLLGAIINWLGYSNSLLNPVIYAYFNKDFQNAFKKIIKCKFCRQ", "experiment": "Radioligand competition binding assay"}, "[15]": {"tested_on": "PKC", "experiment": "PKC activation: phosphorylation of PKC substrates by western blot in U251 cells", "format": "cell-based, human", "conditions": "treatment for 30 min", "summary_of_the_method": "as §1"}, "[16]": {"target": "5-HT6 (Homo sapiens, UniProt P50406)", "sequence (P50406 whole entry, species assumed)": "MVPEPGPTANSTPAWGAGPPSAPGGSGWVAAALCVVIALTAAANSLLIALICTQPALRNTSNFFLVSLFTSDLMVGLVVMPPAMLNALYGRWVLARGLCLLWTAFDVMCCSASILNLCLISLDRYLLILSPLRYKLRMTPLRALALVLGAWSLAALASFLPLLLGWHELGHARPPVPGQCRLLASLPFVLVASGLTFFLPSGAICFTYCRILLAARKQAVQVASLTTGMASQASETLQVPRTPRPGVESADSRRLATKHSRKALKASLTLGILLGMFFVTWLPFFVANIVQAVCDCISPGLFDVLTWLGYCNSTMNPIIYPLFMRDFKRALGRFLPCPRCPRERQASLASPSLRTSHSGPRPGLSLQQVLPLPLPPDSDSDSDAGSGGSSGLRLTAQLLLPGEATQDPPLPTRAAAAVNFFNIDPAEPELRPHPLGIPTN", "experiment": "Radioligand competition binding assay", "summary_of_the_method": "as §2"}}, "data": [{"smiles": "Cc1nc2sccn2c(=O)c1CCN1CCC(=C(c2ccccc2)c2ccc(F)cc2)CC1", "note": "[R59022]", "values": [{"measurement": "Inhibition of DGKθ", "setting": "[1]", "result": "reported to inhibit"}, {"measurement": "Activation of PKC", "setting": "[2]", "result": "activate PKC"}, {"measurement": "Increase in phosphorylation of PKC downstream targets", "setting": "[3]", "result": "about 2.5 fold"}, {"measurement": "Percent Inhibition of Binding 5-HT2B", "setting": "[4]; 10 μM test compound, n=4", "result": 100.5, "unit": "%"}, {"measurement": "Ki", "setting": "[4]; read-out: Ki 5-HT2B, Cheng-Prusoff from best-fit IC50", "result": 2.7, "unit": "nM"}, {"measurement": "Ki", "setting": "[5]", "result": 0.8, "unit": "nM"}, {"measurement": "Activity of DGKθ, percent of control", "setting": "[6]", "result": "not detectably inhibited"}, {"measurement": "Percent Inhibition of Binding 5-HT3", "setting": "[7]", "result": 10.9, "unit": "%"}, {"measurement": "Percent Inhibition of Binding 5-HT1B", "setting": "[8]; 10 μM test compound, n=4", "result": 83.5, "unit": "%"}, {"measurement": "Ki", "setting": "[8]; read-out: Ki 5-HT1B, Cheng-Prusoff from best-fit IC50", "result": 656, "unit": "nM"}, {"measurement": "Inhibition of DGKβ", "setting": "[9]", "result": "did not inhibit"}, {"measurement": "Activity of DGKι, percent of control", "setting": "[10]; 20 μM inhibitor, dioleoyl DAG liposomes, cell homogenate", "result": "not detectably inhibited"}, {"measurement": "IC50 for DGKι relative to IC50 for DGKα", "setting": "[10]; fold higher than IC50 for DGKα", "result": "2–3 fold"}, {"measurement": "IC50", "setting": "[10]; read-out: IC50 for DGKι, cell homogenate, 1 mM ATP, 10 mol% DAG", "result": "~60000", "unit": "nM"}, {"measurement": "Percent Inhibition of Binding 5-HT1D", "setting": "[11]; 10 μM test compound, n=4", "result": 90.4, "unit": "%"}, {"measurement": "Ki", "setting": "[11]; read-out: Ki 5-HT1D, Cheng-Prusoff from best-fit IC50", "result": 12.3, "unit": "nM"}, {"measurement": "Activity of DGKα, percent of control", "setting": "[12]; 20 μM inhibitor, liposomes with dioleoyl DAG, cell homogenate", "result": "decreased by about half"}, {"measurement": "Potency against DGKα with other DAG species", "setting": "[12]; 20 μM, liposomes containing dioctanoyl or stearoyl arachidonoyl DAG", "result": "similarly potent"}, {"measurement": "IC50", "setting": "[12]; read-out: IC50 for DGKα, cell homogenate, 1 mM ATP, 10 mol% DAG", "result": "~25000", "unit": "nM"}, {"measurement": "Agonist activity at 5-HTRs", "setting": "[13]", "result": "very low to no activity"}, {"measurement": "Percent Inhibition of Binding 5-HT1A", "setting": "[14]; 10 μM test compound, n=4", "result": 82.4, "unit": "%"}, {"measurement": "Ki", "setting": "[14]; read-out: Ki 5-HT1A, Cheng-Prusoff from best-fit IC50", "result": 410, "unit": "nM"}, {"measurement": "Activation of PKC", "setting": "[15]", "result": "not in U251 cells"}, {"measurement": "Percent Inhibition of Binding 5-HT6", "setting": "[16]; 10 μM test compound, n=4", "result": 96.9, "unit": "%"}, {"measurement": "Ki", "setting": "[16]; read-out: Ki 5-HT6, Cheng-Prusoff from best-fit IC50", "result": 55.3, "unit": "nM"}]}]}
